The results in this text go back to the RNAGym collection of RNA variant scans (doi:10.1126/science.aae0568).

Variants at the floor of the assay were thinned out. Where only a bound is given, the exact number is not on record here.

B1: tRNA (parent)
chain: GUUCCGUUGGCGUAAUGGUAACGCGUCUCCCUCCUAAGGAGAAGACUGCGGGUUCGAGUCCCGUACGGAACG

This data set covers variants of B1. Description: yeast fitness relative to wild type (ratio to wild type); higher = fitter; tRNA-Arg(CCU), competitive growth, 37 C, YPD. The method in brief:
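A pool of Saccharomyces cerevisiae strains, each with a tRNA-Arg(CCU) gene variant at the native genomic locus, was competed in YPD at 37°C for 24 hours across six parallel replicates. The variants had been chemically synthesised at a 3% per-site mutation rate over 69 sites, and gene amplicons before and after competition were read by 100-nucleotide paired-end sequencing. Darwinian fitness relative to wild type rested on changes in genotype frequencies. Genotypes required ≥ 100 starting reads, and estimates < 0.5 were set to 0.5.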
For GUUCCGUUGGCGUAAUGGUAACGCGUCUCCCUCCUAAGGAGUACACUGCGGGUUCGAGUCCCGUACGGAACG [A42U G44C], the yeast fitness is 0.842.

Regarding GUUCCGUUGGCGUAAUGGUAACGCGUCUCCCUCCUAAGGAGUAGACUGCGGGUUCAAGUCCCGUACGGAACG [A42U G56A], the yeast fitness stood at 1.02. Next, GUUCCGUUGGCGUAAUGGUAACGCGUCUCCCUCCUAAGGAGACGACUGCGGGUUCGAGUCCAGUACGGAACG [A43C C62A]: 0.874; GUUCCGUUGGCGUAAUGGUAACGCGUCUCCCUCCUAAGGAGACGACUACGGGUUCGAGUCCCGUACGGAACG [A43C G48A]: 1.06; GUUCCGUUGGCGUAAUGGUAACGCGUCUCCCUCCUAAGGAGUAGACUGCGGGUUCGACAUCCGUACGGAACG [A42U G58C U59A C60U]: 0.659. Take GUUCCGUUGGCGUAAUGGUAACGCGUCUCCCUCCUAAGGAGUACACUGCGGGCUCGAGUCCCGUACGGAACG [A42U G44C U53C]: the yeast fitness was not above 0.5. In the case of GUUCCGUUGGCGUAAUGGUAACGCGUCUCCCUCCUAAGGAGUAGACUGCGGGUUCGAUUCCCGUACGCAACG [A42U G58U G68C], the yeast fitness is not above 0.5. In the case of GUUCCGUUGGCGUAAUGGUAACGCGUCUCCCUCCUAAGGAGACGACUGUGGGUUGGAGUCUCGUACGGAACG [A43C C49U C55G C61U], the yeast fitness was determined as 0.556. For GUUCCGUUGGCGUAAUGGUAACGCGUCUCCCUCCUAAGGAGUAGACUGCGGGUUCGAGUCCCGUACGUAACG [A42U G68U], the yeast fitness is 0.744. GUUCCGUUGGCGUAAUGGUAACGCGUCUCCCUCCUAAGGAGUAGACUGCGGGUUCGAGUCCCGUACGCAACG [A42U G68C]: the yeast fitness came to 0.664.

As to GUUCCGUUGGCGUAAUGGUAACGCGUCUCCCUCCUAAGGAGUAGACUGCGGGGUCGAGUCCCGUACGGAUCG [A42U U53G A70U], the yeast fitness was not above 0.5. For the variant GUUCCGUUGGCGUAAUGGUAACGCGUCUCCCUCCUAAGGAGACGACUGCGGGUUCGGGUCCCGUACGGAACG [A43C A57G], the yeast fitness was 0.744. With GUUCCGUUGGCGUAAUGGUAACGCGUCUCCCUCCUAAGGAGACGACUGCGGGUUCGCGUCCCGUACGGAACG [A43C A57C], the yeast fitness was 0.681. As to GUUCCGUUGGCGUAAUGGUAACGCGUCUCCCUCCUAAGGAGUAGACUACGGGUUCGAGUCGCGUAGGGAACG [A42U G48A C61G C66G], the yeast fitness was not above 0.5. For the variant GUUCCGUUGGCGUAAUGGUAACGCGUCUCCCUCCUAAGGAGUAGACUGCGGGUUCAAGUCCAGUACGGAACG [A42U G56A C62A], the yeast fitness was 0.586.

Turning to GUUCCGUUGGCGUAAUGGUAACGCGUCUCCCUCCUAAGGAGACGACUGCGGGUUCGUGUCCCAUACGGAACG [A43C A57U G63A], the yeast fitness was determined as 0.556.

Regarding GUUCCGUUGGCGUAAUGGUAACGCGUCUCCCUCCUAAGGAGACGACUGCCGGUUCGAGUCCCGUACGGAACG [A43C G50C], the yeast fitness amounted to 0.593. Turning to GUUCCGUUGGCGUAAUGGUAACGCGUCUCCCUCCUAAGGAGACGACUGCAGGUUCGAGUCCCGUACGGAACG [A43C G50A], the yeast fitness came out at 0.803. In the case of GUUCCGUUGGCGUAAUGGUAACGCGUCUCCCUCCUAAGGAGUAGACUGCGGGUACGAAUCCCGUACGGAACG [A42U U54A G58A], the yeast fitness is not above 0.5. As for GUUCCGUUGGCGUAAUGGUAACGCGUCUCCCUCCUAAGGAGUAGACAGCGGGUUCGAGUCCCGUACGGAACG [A42U U47A], the yeast fitness stood at 0.789.

As to GUUCCGUUGGCGUAAUGGUAACGCGUCUCCCUCCUAAGGAGUAGACCGCGGGUUCGAGUCCCGUACGGAACG [A42U U47C], the yeast fitness turned out to be 0.939. Consider GUUCCGUUGGCGUAAUGGUAACGCGUCUCCCUCCUAAGGAGACGACUGCGGGUUCGAGUCCCGUAGGGAACG [A43C C66G], for which the yeast fitness came out at 0.603.

For the variant GUUCCGUUGGCGUAAUGGUAACGCGUCUCCCUCCUAAGGAGACGACUGCGGGUUCGAGUCCCGUAAGGAACG [A43C C66A], the yeast fitness stood at 0.699.

As to GUUCCGUUGGCGUAAUGGUAACGCGUCUCCCUCCUAAGGAGACGACUGUGGGUUCGAGUCCCGUAUGGAACG [A43C C49U C66U], the yeast fitness came to 0.718. The same measure for GUUCCGUUGGCGUAAUGGUAACGCGUCUCCCUCCUAAGGAGACGACUGCGAGUUCGAGUCCCGUACGGAACG [A43C G51A]: 0.809; for GUUCCGUUGGCGUAAUGGUAACGCGUCUCCCUCCUAAGGAGACGACUGCGCGUUCGAGUCCCGUACGGAACG [A43C G51C]: 0.587; for GUUCCGUUGGCGUAAUGGUAACGCGUCUCCCUCCUAAGGAGACGACUACGGGUUCGAGUCCCGUACGGACCG [A43C G48A A70C]: 1.13. In the case of GUUCCGUUGGCGUAAUGGUAACGCGUCUCCCUCCUAAGGAGACGACUGCGGGUUCGAGUGCCGUACAGAACG [A43C C60G G67A], the yeast fitness is not above 0.5.

Regarding GUUCCGUUGGCGUAAUGGUAACGCGUCUCCCUCCUAAGGAGUAGACUGCGGGAUCGAGUCCCGUACGGAACG [A42U U53A], the yeast fitness stood at 0.565. Regarding GUUCCGUUGGCGUAAUGGUAACGCGUCUCCCUCCUAAGGAGUAGACUGCGGGUUCGAGUCCCGCACGGAACG [A42U U64C], the yeast fitness is 1.05.

As to GUUCCGUUGGCGUAAUGGUAACGCGUCUCCCUCCUAAGGAGACGACUGCGGGUUCGAGUCCCAUCCGGAACG [A43C G63A A65C], the yeast fitness came to 0.701.

With GUUCCGUUGGCGUAAUGGUAACGCGUCUCCCUCCUAAGGAGUAGACUGCGGGUUCGAGUCCCGUAAGGAACG [A42U C66A], the yeast fitness was determined as 0.702. Consider GUUCCGUUGGCGUAAUGGUAACGCGUCUCCCUCCUAAGGAGACGACUGCGGCUUCGAGUCCCGUACGGAACG [A43C G52C], for which the yeast fitness was 0.74. For the variant GUUCCGUUGGCGUAAUGGUAACGCGUCUCCCUCCUAAGGAGACGACUGCGGGUUCGAGUCCCGUCCGGAACG [A43C A65C], the yeast fitness came to 1.03.

Consider GUUCCGUUGGCGUAAUGGUAACGCGUCUCCCUCCUAAGGAGUAGACAGCGAGUUCGAGUCCCGUACGGAACG [A42U U47A G51A], for which the yeast fitness was not above 0.5.

For the variant GUUCCGUUGGCGUAAUGGUAACGCGUCUCCCUCCUAAGGAGACGAUUGCGGGUUCGAGUCCCCUAUGGAACG [A43C C46U G63C C66U], the yeast fitness was found to be 0.581.

For the variant GUUCCGUUGGCGUAAUGGUAACGCGUCUCCCUCCUAAGGAGUAGACUGCGGGUUCGAGUCCCGUACCGCACG [A42U G67C A69C], the yeast fitness worked out at 0.573.
